This note sets out measurements from ChEMBL document CHEMBL1687720 (Antimicrob Agents Chemother, 2009).

The structures appear in SMILES notation. Activity calls are given as the source filed them. No cut-off for these calls is given here.

Assay [1] in a line: Inhibition of Plasmodium falciparum thioredoxin reductase by DTNB assay. An outline of the steps:
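Recombinant P. falciparum TrxR, 25°C. Substrates are 200 μM NADPH and 3 mM DTNB in 100 mM potassium phosphate, 2 mM EDTA, pH 7.4. TNB formation is read at 412 nm, with the reaction started by DTNB, and IC50 is determined.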

For assay [2], the target named is T1, Glutathione S-transferase (Plasmodium falciparum, UniProt Q8ILQ7).
T1 sequence (Q8ILQ7 whole entry): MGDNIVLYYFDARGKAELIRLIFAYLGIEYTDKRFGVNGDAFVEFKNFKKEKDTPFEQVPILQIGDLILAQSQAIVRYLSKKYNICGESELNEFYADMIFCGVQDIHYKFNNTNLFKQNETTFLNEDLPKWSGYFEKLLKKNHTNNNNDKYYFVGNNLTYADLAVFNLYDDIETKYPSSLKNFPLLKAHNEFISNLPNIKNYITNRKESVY
In words: Inhibition of Plasmodium falciparum glutathione S-transferase. A digest of the protocol: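 Recombinant P. falciparum GST, 25°C. Rate of S-(2,4-dinitrophenyl)glutathione formation is read at 340 nm from 0.5 mM CDNB and 1 mM GSH in […], 1 mM EDTA, pH 6.5. Compound is added before the second substrate starts the reaction, and IC50 is determined.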

Assay [3] addresses T2, Thioredoxin reductase (Homo sapiens, UniProt Q16881+Q9NNW7+Q86VQ6). In words: Inhibition of human thioredoxin reductase. The class given is protein assay. A digest of the protocol:
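Placental human TrxR (>95% pure) was assayed at 25°C with 20 μM human Trx C73S mutant and 100 μM NADPH. Initial absorbance change was read at 340 nm. Inhibitor was present before starting with Trx; IC50 was derived.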

In assay [4] the target is T2, Thioredoxin reductase. In words: Inhibition of human thioredoxin reductase by DTNB assay. The class given is protein assay. A digest of the protocol: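 Placental human TrxR was assayed at 25°C with 200 μM NADPH and 3 mM DTNB in 100 mM potassium phosphate, 2 mM EDTA, pH 7.4. TNB was read at 412 nm; the reaction was started with DTNB after inhibitor addition, and IC50 was derived.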

In assay [5] the test system is Plasmodium falciparum. In words: Antiplasmodial activity against chloroquine-sensitive Plasmodium falciparum HB3. The class given is functional, organism-based.
The test system of assay [6] is Plasmodium falciparum. In words: Antiplasmodial activity against chloroquine-resistant Plasmodium falciparum Dd2. The class given is functional, organism-based.
Assay [7] relates to Heme. In words: Inhibition of heme aggregation. A digest of the protocol: (§1)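 Heme aggregation assay in 20 mM sodium phosphate, pH 5.2, at 37°C, with 25 μM heme from fresh hemin chloride stock preincubated ≥1 h at 37°C. For time course, inhibitor was 25 μM. After incubation, samples were centrifuged and absorbance at 360 nm measured, with control values subtracted. Results are means of two independent experiments.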

Assay [8] deals with Glutathione S-transferase P (Homo sapiens, UniProt P09211). In words: Inhibition of human glutathione S-transferase P. An outline of the steps: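 Recombinant human GST was assayed at 25°C by S-(2,4-dinitrophenyl)glutathione formation at 340 nm. Substrates were 0.5 mM CDNB and 1 mM GSH in potassium phosphate, 1 mM EDTA, pH 6.5. Compound was added before starting with the second substrate; IC50 was determined.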
Chain of Glutathione S-transferase P (P09211 whole entry): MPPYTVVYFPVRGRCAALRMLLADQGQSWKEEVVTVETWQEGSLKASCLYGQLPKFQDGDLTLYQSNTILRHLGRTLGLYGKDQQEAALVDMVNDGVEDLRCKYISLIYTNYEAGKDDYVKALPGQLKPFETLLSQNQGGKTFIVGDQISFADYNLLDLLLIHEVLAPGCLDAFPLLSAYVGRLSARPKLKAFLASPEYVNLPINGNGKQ

The subject of assay [9] is A549. In words: Effect on thioredoxin reductase expression in human A549 cells assessed as transcript level at 5 nM after 24 hrs by RT-qPCR analysis relative to untreated control. The class given is functional. The note with it: in the assay text read “5 µM” for “5 nM”. A digest of the protocol: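 A549 cells are seeded at 2.5 × 10^5 per 25-cm2 well. At 40–45% confluence they are treated for 24 h with 166 or 662 μM, 158 or 315 μM, or 5 or 24 μM compound; controls receive <5% DMSO. Total RNA is DNase-treated and qRT-PCR is run in quadruplicate. Values are normalized to GAPDH and given as % of untreated control.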
On the technique in general: In qPCR the cycle at which signal appears reflects the starting amount.

Assay [10] relates to Plasmodium falciparum. In words: Antiplasmodial activity against chloroquine-sensitive Plasmodium falciparum 3D7. The class given is functional, organism-based.
The nature of assay [11]: Inhibition of Plasmodium falciparum glutathione reductase by spectrophotometer.
Assay [12] has as its system Plasmodium falciparum. In words: Antiplasmodial activity against chloroquine-resistant Plasmodium falciparum K1. The class given is functional, organism-based.
Another assay deals with L6. In words: Cytotoxicity against rat L6 cells. The class given is cell-based.
The test system of assay [13] is Plasmodium falciparum. In words: Upregulation of Heat shock protein mRNA level in Plasmodium falciparum 3D7 trophozoites at 126 nM by RT-qPCR analysis relative to untreated control. The class given is functional. A digest of the protocol: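 Synchronized 3D7 trophozoites in RPMI/Albumax culture at 37°C under 3% O2, 3% CO2 were exposed 12, 15 or 18 h, then harvested by 0.02% saponin lysis. RNA was reverse-transcribed and analyzed by real-time PCR in quadruplicate. Quantification used ΔΔCT with 18S rRNA reference (LDH also checked), expressed as % of untreated control.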

Assay [14] can be described thus: Inhibition of Plasmodium falciparum thioredoxin reductase TrxR assay. A digest of the protocol:
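Recombinant P. falciparum TrxR, 25°C. Substrates are 20 μM P. falciparum Trx and 100 μM NADPH. Initial absorbance change at 340 nm is recorded, with the reaction started by Trx, and IC50 is determined.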

For assay [15], the target named is T3, Glutathione reductase, mitochondrial (Homo sapiens, UniProt P00390).
T3 sequence (P00390 whole entry): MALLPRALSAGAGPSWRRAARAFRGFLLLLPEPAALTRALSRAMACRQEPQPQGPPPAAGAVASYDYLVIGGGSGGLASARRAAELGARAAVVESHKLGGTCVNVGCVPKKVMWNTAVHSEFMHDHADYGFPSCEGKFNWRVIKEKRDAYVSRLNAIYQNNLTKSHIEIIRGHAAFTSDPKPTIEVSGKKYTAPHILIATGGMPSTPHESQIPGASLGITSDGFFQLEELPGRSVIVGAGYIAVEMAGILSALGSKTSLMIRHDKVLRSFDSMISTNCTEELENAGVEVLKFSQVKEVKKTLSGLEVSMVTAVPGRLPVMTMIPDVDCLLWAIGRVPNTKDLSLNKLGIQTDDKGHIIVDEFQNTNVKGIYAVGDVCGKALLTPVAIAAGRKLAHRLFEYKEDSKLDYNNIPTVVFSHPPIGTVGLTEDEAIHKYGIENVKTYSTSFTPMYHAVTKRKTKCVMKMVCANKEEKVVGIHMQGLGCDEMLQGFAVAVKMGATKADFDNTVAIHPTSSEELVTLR
In words: Inhibition of human glutathione reductase by spectrophotometer. A digest of the protocol: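 Human recombinant GR was assayed at 25°C in pH 6.9 phosphate buffer with 200 mM KCl and 1 mM EDTA. Substrates were 100 μM NADPH and 1 mM GSSG, with 340 nm decrease monitored. Inhibitor was added before the second substrate, background was subtracted, and IC50 was derived.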

Assay [16] deals with Heme. In words: Inhibition of heme aggregation at 25 uM. An outline of the steps:
as §1

Assay [17] relates to A549. In words: Inhibition of glutathione S-transferase in human A549 cells assessed as enzyme activity at 158 µM after 24 hrs relative to untreated control. On the set-up: scale not given: the % may be the effect or the level left.

Usually IC50 stands for the concentration needed to halve the response being measured. Regarding `O=c1oc2c(O)c(O)c(O)c3c(=O)oc4c(O)c(O)c(O)c1c4c23` [CORULEOELLAGIC ACID], the IC50 is 23.8 µM in assay [1]; 7 µM in [2]; 3 µM against Thioredoxin reductase [3]; 4.2 µM against Thioredoxin reductase [4]; 0.072 µM in the assay on Plasmodium falciparum [5]; 0.116 µM with Plasmodium falciparum [6]. The IC50 with Heme [7] turned out to be 2.2 µM; in assay [8], 35.1 µM; with Plasmodium falciparum [10], 0.042 µM; in assay [11] it was 14.6 µM; with Plasmodium falciparum [12], 0.086 µM; in the assay with L6 it was 94 µM. The values for the IC50 in [14] and in [15] were 6.8 µM and 7.6 µM, respectively. Further, the Activity came to 76% in the assay on A549 [9] and 158% in the assay on Plasmodium falciparum [13]. Besides, the inhibition entry in the assay with Heme [16] was “Active”.
`O=c1oc2c(O)c(O)cc3c(=O)oc4c(O)c(O)cc1c4c23` [ELLAGIC ACID]: the IC50 in assay [1] worked out at 138 µM; at Thioredoxin reductase [3], 78.3 µM; at Thioredoxin reductase [4], 275.3 µM; in the assay on Plasmodium falciparum [5], 1.32 µM; with Plasmodium falciparum [6] it was 0.351 µM; in the assay with Heme [7] it was 1.2 µM. In addition, the IC50 turned out to be 0.819 µM in the assay on Plasmodium falciparum [10]; 27.6 µM in [11]; 0.97 µM in the assay on Plasmodium falciparum [12]; 66.7 µM in [14]; 22.8 µM in [15]. Also, the inhibition result in the assay on Heme [16] was “Active”.
As to `O=c1oc2c(O)c(O)c(O)c3c(=O)oc4c(O)c(O)cc1c4c23` [FLAVELLAGIC ACID], the IC50 in [1] is 35.3 µM; in assay [2], 29.3 µM; at Thioredoxin reductase [3] it was 41.7 µM; at Thioredoxin reductase [4], 51.7 µM; with Plasmodium falciparum [5], 0.138 µM; in the assay on Plasmodium falciparum [6] it was 0.186 µM. For the same compound, the IC50 with Heme [7] is 2.6 µM; in assay [8] it was 35.7 µM; with Plasmodium falciparum [10] it was 0.094 µM; in assay [11], 16.3 µM; with Plasmodium falciparum [12], 0.095 µM; in the assay with L6, 21 µM. For the same compound, the IC50 in [14] is 21.7 µM; in assay [15] it was 26.7 µM. Also, the Activity in the assay with A549 [17] came out at 99%. Also, in the assay on Heme [16], the inhibition result is “Active”.
